These results are taken from ChEMBL document CHEMBL1138699, “Design, synthesis, and biological evaluation of the first selective nonpeptide AT2 receptor agonist” (J Med Chem, 2004).

Broadly, the IC50 is the concentration that inhibits the measured activity by half. Low values mean greater potency, high ones weaker potency. As a reminder, the Ki is the dissociation constant of the complex between target and ligand, obtained from inhibition or displacement. Read a high Ki as lower affinity. As a reminder, the half-life is the time needed for the level to fall by half in the phase considered.

Data set [1] concerns the target T1, Angiotensin II receptor (AT-1) type-1 (Rattus norvegicus, UniProt P29089+P25095).
T1 sequence (P29089 whole entry): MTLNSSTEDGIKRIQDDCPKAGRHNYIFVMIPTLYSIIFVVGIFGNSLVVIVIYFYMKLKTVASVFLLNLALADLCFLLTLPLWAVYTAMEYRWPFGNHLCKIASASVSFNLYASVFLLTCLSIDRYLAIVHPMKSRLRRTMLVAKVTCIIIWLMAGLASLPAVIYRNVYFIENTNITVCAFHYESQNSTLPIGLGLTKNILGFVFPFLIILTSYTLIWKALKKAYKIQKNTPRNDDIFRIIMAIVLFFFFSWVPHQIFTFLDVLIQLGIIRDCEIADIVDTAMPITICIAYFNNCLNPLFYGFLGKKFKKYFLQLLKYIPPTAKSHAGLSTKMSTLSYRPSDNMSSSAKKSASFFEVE
T1 sequence (P25095 whole entry): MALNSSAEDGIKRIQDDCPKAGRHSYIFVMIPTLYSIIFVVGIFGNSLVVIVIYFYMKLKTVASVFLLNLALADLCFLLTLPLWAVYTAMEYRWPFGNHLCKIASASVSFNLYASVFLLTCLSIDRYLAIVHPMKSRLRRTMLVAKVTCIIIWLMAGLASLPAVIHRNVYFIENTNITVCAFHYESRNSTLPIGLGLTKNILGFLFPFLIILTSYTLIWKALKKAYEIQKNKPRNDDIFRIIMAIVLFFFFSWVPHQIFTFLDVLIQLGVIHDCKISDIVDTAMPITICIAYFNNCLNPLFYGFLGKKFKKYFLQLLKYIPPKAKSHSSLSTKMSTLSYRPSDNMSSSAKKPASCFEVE
Nature of the data set: Displacement of [125I]-Ang II from rat liver membrane angiotensin II type 1 (AT1) receptor. Background: Loss of bound radioactivity is the signal in a displacement assay; it reports binding, not function.

The target in data set [2] is Type-2 angiotensin II receptor (Sus scrofa). Nature of the data set: Displacement of [125I]-Ang II from pig uterus membrane angiotensin II type 2 (AT2) receptor.
In data set [3] the test system is Rattus norvegicus. Nature of the data set: Concentration of compound required to stimulate secretion of duodenal alkaline secretion in rats when administered intralbuminally was determined. In kind it is functional. In short, it runs like this: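 Same anaesthetized Sprague-Dawley duodenal pH-stat preparation (saline perfusate titrated to pH 7.4 with 0.02 M HCl). Here the agonist went into the intraluminal perfusate at 100 µM, with PD 123,319 at 150 µM intraluminally for antagonism. Net change over basal at 30-45 min; n = 5.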

The species entered for data set [4] is Rattus norvegicus. Nature of the data set: Compound was tested for its ability to rise duodenal alkaline secretion in rats was determined. The format is functional. In outline: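 Anaesthetized (pentobarbital ip 60 mg/kg, then 30 mg kg-1 h-1) nonfasted male Sprague-Dawley rats at 38 °C. Isolated duodenal segment with bile duct diverted, perfused with recirculating isotonic saline. HCO3- output pH-stat titrated to pH 7.4 with 0.02 M HCl. Intravenous infusion; net change is the 30-45 min value minus the last 15 min basal. Mean ± SEM, n = 5; ANOVA with Bonferroni.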

Data set [5] is described as follows: Bioavailability after oral administration in rat was determined; range is 20-30. The format is ADME, organism-based. As to conditions: in vivo, read-out: Bioavailabiility. In short, it runs like this: (§1)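 Male Sprague-Dawley rats (ca. 6-7 weeks), triplicate groups; oral gavage at 30, 100 and 300 µg/kg and single iv tail-vein bolus at 30 µg/kg. Tail-vein blood at 30 min and 1, 2, 4, 6, 8, 24 h, heparinized plasma, acetonitrile precipitation, LC-MS/MS (positive-ion SRM 476.3→293.2). Bioavailability from AUC0-8h rather than AUC0-∞.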

Data set [6] relates to NG108-15. Nature of the data set: Concentration of compound required to induce cell death of mouse neuroblastoma and rat glioma hybrid NG 108-15 cells was determined. The format is functional. In short, it runs like this: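 NG108-15 neuroblastoma × glioma hybrid cells (passage 7-30) were grown in DMEM with 10% FBS, HAT supplement and gentamycin at 37 °C under 7% CO2. They were treated 24 h after plating, with compound added daily, at 1 pM to 1 µM for 3 days. Cell death was judged by phase-contrast microscopy and micrographs.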

Data set [7] is described as follows: Half life after oral administration in rat was determined. The format is ADME, organism-based. As to conditions: in vivo. In outline: as §1
For data set [8], the system named is NG108-15. Nature of the data set: Concentration of compound required to induce neurite outgrowth in mouse neuroblastoma and rat glioma hybrid NG 108-15 cells was determined. The format is functional. In short, it runs like this: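 NG108-15 cells (passage 7-30) in DMEM/10% FBS/HAT at 37 °C, 7% CO2, plated at 3 × 10^4 cells per 35 mm dish. First stimulation 24 h after plating, agonist given daily over 1 pM-1 µM for 3 days. Phase-contrast scoring: a neurite longer than the cell body counts as positive. At least 140 cells, three independent experiments.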

Data set [9] addresses Mitogen-activated protein kinase 3 (Homo sapiens) (UniProt P27361). Nature of the data set: Concentration required to abolish MAPK activity in mouse neuroblastoma and rat glioma hybrid NG 108-15 cells. In kind it is functional, cell-based.

Mitogen-activated protein kinase 3 (Homo sapiens), sequence (P27361 whole entry): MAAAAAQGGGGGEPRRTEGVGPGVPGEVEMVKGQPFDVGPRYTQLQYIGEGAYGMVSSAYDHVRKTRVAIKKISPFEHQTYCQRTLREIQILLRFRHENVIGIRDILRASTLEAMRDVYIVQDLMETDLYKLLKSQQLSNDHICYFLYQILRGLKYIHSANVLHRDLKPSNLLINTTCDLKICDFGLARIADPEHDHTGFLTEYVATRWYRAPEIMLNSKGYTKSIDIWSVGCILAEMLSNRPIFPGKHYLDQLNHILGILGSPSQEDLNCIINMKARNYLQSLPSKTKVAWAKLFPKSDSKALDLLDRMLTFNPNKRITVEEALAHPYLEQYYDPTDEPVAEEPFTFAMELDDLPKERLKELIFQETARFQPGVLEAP

For the compound `CCCCOC(=O)NS(=O)(=O)c1sc(CC(C)C)cc1-c1ccc(Cn2c(CC)nc3c(C)cc(C)nc32)cc1`, in [1], the IC50 worked out at 1.1 nM and the affinity corresponds to a Ki of 3.9 nM.

Turning to `CCCCOC(=O)NS(=O)(=O)c1ccc(Cc2cccc(OC)c2)cc1-c1ccc(Cn2c(CC)nc3c(C)cc(C)nc32)cc1`, the figures for the IC50 in data set [2] and in [1] were 101 nM and 1.4 nM, respectively.

Regarding `CCCCOC(=O)NS(=O)(=O)c1sc(CC(C)C)cc1-c1ccc(Cn2ccnc2)cc1` [BULOXIBUTID], the Activity with Rattus norvegicus [3] is 100 µM; in the data set filed under Rattus norvegicus [4], 0.03 mg/h/kg; with NG108-15 [6] it was 1 µM; in the data set on NG108-15 [8] it was above 0.1 nM. In addition, the bioavailability in data set [5] is below 30%. The Ki in data set [1] is above 10000 nM. In data set [7], this compound gave a half-life of 4 h.

On to `CCCCOC(=O)NS(=O)(=O)c1sc(CC(C)C)cc1-c1ccc(C#N)cc1`, for which the inhibitory constant (Ki) in [1] is recorded as above 10000 nM.

The compound `CCCCOC(=O)NS(=O)(=O)c1sc(CC(C)C)cc1Cc1ccc(-n2ccnc2)cc1` yielded a Ki in data set [1] above 10000 nM.

For `CCCCOC(=O)NS(=O)(=O)c1sc(CC(C)C)cc1Cc1ccc(C#N)cc1`, in [1], the Ki is recorded as above 10000 nM.

On to `CCCCOC(=O)NS(=O)(=O)c1sc(CC(C)C)cc1-c1ccc(Cn2cnc3cccnc32)cc1`, for which the Ki in [1] is reported as above 10000 nM.

For `Cc1cc(Cn2cnc3c2C[C@@H](C(=O)O)N(C(=O)C(c2ccccc2)c2ccccc2)C3)ccc1N(C)C.O=C(O)C(F)(F)F.O=C(O)C(F)(F)F`, the Activity worked out at 150 µM with Rattus norvegicus [3] and 0.3 mg/h/kg in the data set listed under Rattus norvegicus [4]. In data set [1], the IC50 is given as above 10000 nM.

Compound `CCCCOC(=O)NS(=O)(=O)c1sc(CC(C)C)cc1-c1ccc(Cn2cnc3ccccc32)cc1` returned a Ki in data set [1] of 500 nM. This lies in the sub-micromolar range.

`CCCCOC(=O)NS(=O)(=O)c1sc(CC(C)C)cc1-c1ccc(CC#N)cc1`: the Ki in data set [1] was 100 nM.

`CCCCOC(=O)NS(=O)(=O)c1sc(CC(C)C)cc1-c1ccc(Cn2ccnc2C)cc1` had an inhibition constant Ki in data set [1] above 10000 nM.

On to `COc1cccc(-c2cc(=O)c3ccccc3o2)c1N`, for which the Activity in data set [9] amounted to 10 µM.

Consider `CCCCOC(=O)NS(=O)(=O)c1sc(CC(C)C)cc1-c1ccc(Cn2c(CC)nc3ccccc32)cc1`, for which, in data set [1], the Ki is on record as above 10000 nM.
